Test results published in ChEMBL document CHEMBL5661979, “Pharmacological inhibition of BMK1 suppresses tumor growth through promyelocytic leukemia protein” (Cancer Cell, 2010).

Legend:
[1] = molecular target: T1, Ribosomal protein S6 kinase alpha-1 (Homo sapiens, UniProt Q15418); assay: Inhibition of C-terminal RPS6KA1 kinase domain (unknown origin) assessed as remaining activity at 10 uM by ATP-competition binding assay relative to control
[2] = molecular target: 1-phosphatidylinositol 3-phosphate 5-kinase (Homo sapiens, UniProt Q9Y2I7); assay: Inhibition of PIP5K3 in human HeLa cells lysate pre incubated for 15 mins followed by ATP acyl phosphate probe addition and measured after 10 mins by LC-MS/MS analysis; type: subcellular
[3] = molecular target: Protein kinase C theta type (Homo sapiens, UniProt Q04759); assay: Inhibition of PKCtheta in human HeLa cells lysate pre incubated for 15 mins followed by ATP acyl phosphate probe addition and measured after 10 mins by LC-MS/MS analysis; type: subcellular
Protein kinase C theta type, sequence (Q04759 whole entry, the tested form may be a part): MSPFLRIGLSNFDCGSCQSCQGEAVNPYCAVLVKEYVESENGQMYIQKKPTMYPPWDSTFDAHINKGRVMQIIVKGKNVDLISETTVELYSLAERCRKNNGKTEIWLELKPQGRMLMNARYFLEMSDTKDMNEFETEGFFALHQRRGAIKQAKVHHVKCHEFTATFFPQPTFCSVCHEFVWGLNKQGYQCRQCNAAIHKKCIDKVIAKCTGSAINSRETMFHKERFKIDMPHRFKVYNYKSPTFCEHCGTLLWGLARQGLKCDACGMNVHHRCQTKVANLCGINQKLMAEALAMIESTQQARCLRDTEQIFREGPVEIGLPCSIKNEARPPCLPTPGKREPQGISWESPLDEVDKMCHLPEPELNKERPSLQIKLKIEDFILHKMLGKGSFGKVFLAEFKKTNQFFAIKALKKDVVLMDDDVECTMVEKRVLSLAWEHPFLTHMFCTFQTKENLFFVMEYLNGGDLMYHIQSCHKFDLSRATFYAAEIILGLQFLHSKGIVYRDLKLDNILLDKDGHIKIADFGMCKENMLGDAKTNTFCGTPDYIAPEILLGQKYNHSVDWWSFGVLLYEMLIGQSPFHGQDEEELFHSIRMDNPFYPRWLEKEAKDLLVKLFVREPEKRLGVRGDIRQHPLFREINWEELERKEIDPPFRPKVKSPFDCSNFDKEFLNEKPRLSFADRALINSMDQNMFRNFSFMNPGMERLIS

[4] = molecular target: T1, Ribosomal protein S6 kinase alpha-1; assay: Inhibition of RSK1 domain 1 in human HeLa cells lysate pre incubated for 15 mins followed by ADP acyl phosphate probe addition and measured after 10 mins by LC-MS/MS analysis; type: subcellular
[5] = Inhibition of MST4/YSK1 in human HeLa cells lysate at 10 uM pre incubated for 15 mins followed by ADP acyl phosphate probe addition and measured after 10 mins by LC-MS/MS analysis relative to control; conditions: 25 min, condition cancer
[6] = molecular target: T2, Serine/threonine-protein kinase 4 (Homo sapiens) (UniProt Q13043); assay: Inhibition of MST1 in human HeLa cells lysate at 2 uM pre incubated for 15 mins followed by ADP acyl phosphate probe addition and measured after 10 mins by LC-MS/MS analysis relative to control; type: subcellular; conditions: time 25.0 min
T2 sequence (whole entry): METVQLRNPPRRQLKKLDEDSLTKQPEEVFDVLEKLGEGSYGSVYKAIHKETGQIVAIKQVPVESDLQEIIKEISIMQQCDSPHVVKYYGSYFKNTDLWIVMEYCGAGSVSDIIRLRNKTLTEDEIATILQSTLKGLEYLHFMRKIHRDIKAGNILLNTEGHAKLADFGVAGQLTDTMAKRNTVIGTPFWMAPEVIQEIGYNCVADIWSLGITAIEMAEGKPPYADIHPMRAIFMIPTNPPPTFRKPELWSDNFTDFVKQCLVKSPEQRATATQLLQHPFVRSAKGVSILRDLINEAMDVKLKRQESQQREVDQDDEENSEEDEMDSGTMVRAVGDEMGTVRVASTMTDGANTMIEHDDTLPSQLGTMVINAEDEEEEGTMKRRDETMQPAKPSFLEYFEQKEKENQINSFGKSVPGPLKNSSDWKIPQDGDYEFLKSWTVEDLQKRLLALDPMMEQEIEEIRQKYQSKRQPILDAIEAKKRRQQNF

[7] = molecular target: Serine/threonine-protein kinase 3/4 (Homo sapiens) (UniProt Q13043+Q13188); assay: Inhibition of MST1/2 in human HeLa cells lysate at 2 uM pre incubated for 15 mins followed by ADP acyl phosphate probe addition and measured after 10 mins by LC-MS/MS analysis relative to control; type: subcellular; conditions: time 25.0 min
[8] = molecular target: Mitogen-activated protein kinase kinase kinase 20 (Homo sapiens, UniProt Q9NYL2); assay: Inhibition of ZAK in human HeLa cells lysate at 50 uM pre incubated for 15 mins followed by ATP acyl phosphate probe addition and measured after 10 mins by LC-MS/MS analysis relative to control; type: subcellular; conditions: time 25.0 min
Mitogen-activated protein kinase kinase kinase 20, sequence (Q9NYL2 2-800 limits assumed): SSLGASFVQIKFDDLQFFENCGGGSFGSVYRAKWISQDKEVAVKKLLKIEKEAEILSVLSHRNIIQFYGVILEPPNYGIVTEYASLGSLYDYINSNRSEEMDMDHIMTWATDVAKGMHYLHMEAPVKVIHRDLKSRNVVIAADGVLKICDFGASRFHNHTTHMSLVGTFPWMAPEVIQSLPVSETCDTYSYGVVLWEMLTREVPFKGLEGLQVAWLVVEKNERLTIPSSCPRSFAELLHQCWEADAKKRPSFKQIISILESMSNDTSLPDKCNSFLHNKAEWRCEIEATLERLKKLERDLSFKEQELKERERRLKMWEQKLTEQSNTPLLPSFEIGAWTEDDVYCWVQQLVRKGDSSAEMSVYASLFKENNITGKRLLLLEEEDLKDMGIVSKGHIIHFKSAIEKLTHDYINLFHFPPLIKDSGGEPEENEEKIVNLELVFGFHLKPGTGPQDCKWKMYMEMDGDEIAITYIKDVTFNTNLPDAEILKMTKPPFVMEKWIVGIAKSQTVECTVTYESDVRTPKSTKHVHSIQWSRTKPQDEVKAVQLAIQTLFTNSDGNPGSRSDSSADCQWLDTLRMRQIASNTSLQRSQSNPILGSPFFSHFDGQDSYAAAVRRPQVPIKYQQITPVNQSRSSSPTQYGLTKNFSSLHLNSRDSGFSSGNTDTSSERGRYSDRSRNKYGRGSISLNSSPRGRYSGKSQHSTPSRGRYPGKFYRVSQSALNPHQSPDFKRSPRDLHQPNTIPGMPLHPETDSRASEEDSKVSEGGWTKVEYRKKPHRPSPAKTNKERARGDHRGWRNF

[9] = Inhibition of MAP3K2/3 in human HeLa cells lysate at 50 uM pre incubated for 15 mins followed by ATP acyl phosphate probe addition and measured after 10 mins by LC-MS/MS analysis relative to control; conditions: 25 min, condition cancer
[10] = molecular target: Serine/threonine-protein kinase 24 (Homo sapiens, UniProt Q9Y6E0); assay: Inhibition of MST3 in human HeLa cells lysate at 10 uM pre incubated for 15 mins followed by ATP acyl phosphate probe addition and measured after 10 mins by LC-MS/MS analysis relative to control; type: subcellular; conditions: time 25.0 min
Serine/threonine-protein kinase 24, sequence (Q9Y6E0 whole entry, looked up): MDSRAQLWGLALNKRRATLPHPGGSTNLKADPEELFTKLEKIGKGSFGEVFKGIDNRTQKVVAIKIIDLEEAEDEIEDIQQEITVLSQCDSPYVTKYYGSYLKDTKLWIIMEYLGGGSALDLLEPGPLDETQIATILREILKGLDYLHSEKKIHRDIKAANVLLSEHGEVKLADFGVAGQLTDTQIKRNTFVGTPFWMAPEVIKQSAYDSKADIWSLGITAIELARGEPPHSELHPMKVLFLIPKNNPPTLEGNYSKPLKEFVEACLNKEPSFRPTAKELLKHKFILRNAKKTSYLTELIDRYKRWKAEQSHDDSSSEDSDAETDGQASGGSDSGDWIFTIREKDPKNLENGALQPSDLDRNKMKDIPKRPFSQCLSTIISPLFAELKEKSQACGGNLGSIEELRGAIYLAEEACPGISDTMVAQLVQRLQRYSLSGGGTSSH

[11] = molecular target: Cyclin-dependent kinase 2 (Homo sapiens, UniProt P24941); assay: Inhibition of CDK2 K1 site in human HeLa cells lysate at 10 uM pre incubated for 15 mins followed by ATP acyl phosphate probe addition and measured after 10 mins by LC-MS/MS analysis relative to control; type: subcellular; conditions: time 25.0 min
Procedure, shortened: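 KiNativ profiling in HeLa lysate (5 mg/mL total protein). Lysate incubated 15 min with inhibitor at 50, 10, 2, 0.8 or 0 μM. ATP or ADP acylphosphate probe then added (5 μM final) and reacted 10 min. Reaction stopped with urea and analysed by targeted MS, using up to four fragment ions per kinase peptide-probe conjugate. % inhibition taken against untreated lysate. Run in duplicate.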

[12] = molecular target: Phosphatidylinositol 4-phosphate 3-kinase C2 domain-containing subunit beta (Homo sapiens, UniProt O00750); assay: Inhibition of PIK3C2B in human HeLa cells lysate at 2 uM pre incubated for 15 mins followed by ATP acyl phosphate probe addition and measured after 10 mins by LC-MS/MS analysis relative to control; type: subcellular; conditions: time 25.0 min
[13] = molecular target: Ribosomal protein S6 kinase beta-1 (Homo sapiens, UniProt P23443); assay: Inhibition of P70S6K in human HeLa cells lysate at 2 uM pre incubated for 15 mins followed by ATP acyl phosphate probe addition and measured after 10 mins by LC-MS/MS analysis relative to control; type: subcellular; conditions: time 25.0 min
Ribosomal protein S6 kinase beta-1, sequence (P23443 whole entry, looked up): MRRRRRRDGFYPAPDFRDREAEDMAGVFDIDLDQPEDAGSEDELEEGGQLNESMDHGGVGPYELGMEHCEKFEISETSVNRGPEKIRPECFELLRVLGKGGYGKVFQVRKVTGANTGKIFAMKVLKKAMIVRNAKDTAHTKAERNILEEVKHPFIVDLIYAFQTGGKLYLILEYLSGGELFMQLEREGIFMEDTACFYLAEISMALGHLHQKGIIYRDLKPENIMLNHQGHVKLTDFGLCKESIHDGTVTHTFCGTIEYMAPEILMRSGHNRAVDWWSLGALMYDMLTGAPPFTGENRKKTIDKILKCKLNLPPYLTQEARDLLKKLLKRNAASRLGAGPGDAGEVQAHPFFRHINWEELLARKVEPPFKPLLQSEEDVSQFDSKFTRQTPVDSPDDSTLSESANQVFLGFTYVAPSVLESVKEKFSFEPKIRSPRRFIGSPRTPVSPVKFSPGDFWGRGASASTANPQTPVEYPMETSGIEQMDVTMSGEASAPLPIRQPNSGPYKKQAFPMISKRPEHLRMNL

[14] = molecular target: Cyclin-dependent kinase 11B (Homo sapiens, UniProt P21127); assay: Inhibition of PITSLRE in human HeLa cells lysate at 2 uM pre incubated for 15 mins followed by ATP acyl phosphate probe addition and measured after 10 mins by LC-MS/MS analysis relative to control; type: subcellular; conditions: time 25.0 min
Cyclin-dependent kinase 11B, sequence (P21127 whole entry): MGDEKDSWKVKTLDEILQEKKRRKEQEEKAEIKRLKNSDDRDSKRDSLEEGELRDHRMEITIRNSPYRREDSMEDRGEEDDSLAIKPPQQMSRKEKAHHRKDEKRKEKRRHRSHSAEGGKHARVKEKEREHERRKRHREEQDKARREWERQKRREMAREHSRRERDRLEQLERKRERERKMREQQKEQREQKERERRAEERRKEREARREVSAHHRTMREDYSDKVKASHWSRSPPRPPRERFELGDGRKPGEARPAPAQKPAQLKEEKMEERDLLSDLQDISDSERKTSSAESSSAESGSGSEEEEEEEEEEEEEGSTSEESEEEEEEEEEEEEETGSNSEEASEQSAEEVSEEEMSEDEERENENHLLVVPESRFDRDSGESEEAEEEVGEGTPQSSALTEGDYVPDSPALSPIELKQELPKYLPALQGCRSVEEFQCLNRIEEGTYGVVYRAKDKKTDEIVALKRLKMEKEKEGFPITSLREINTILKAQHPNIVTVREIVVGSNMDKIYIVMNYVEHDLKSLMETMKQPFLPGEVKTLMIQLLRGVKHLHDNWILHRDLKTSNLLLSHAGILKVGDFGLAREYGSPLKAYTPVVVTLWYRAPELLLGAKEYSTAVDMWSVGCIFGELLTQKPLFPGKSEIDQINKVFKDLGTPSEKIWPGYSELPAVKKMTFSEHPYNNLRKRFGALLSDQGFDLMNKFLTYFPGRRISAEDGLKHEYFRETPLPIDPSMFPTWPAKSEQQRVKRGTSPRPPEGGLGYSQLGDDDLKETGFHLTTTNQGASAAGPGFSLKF

[15] = molecular target: Serine/threonine-protein kinase greatwall (Homo sapiens) (UniProt Q96GX5); assay: Inhibition of MASTL in human HeLa cells lysate at 2 uM pre incubated for 15 mins followed by ATP acyl phosphate probe addition and measured after 10 mins by LC-MS/MS analysis relative to control; type: subcellular; conditions: time 25.0 min
Serine/threonine-protein kinase greatwall (Homo sapiens), sequence (Q96GX5 whole entry): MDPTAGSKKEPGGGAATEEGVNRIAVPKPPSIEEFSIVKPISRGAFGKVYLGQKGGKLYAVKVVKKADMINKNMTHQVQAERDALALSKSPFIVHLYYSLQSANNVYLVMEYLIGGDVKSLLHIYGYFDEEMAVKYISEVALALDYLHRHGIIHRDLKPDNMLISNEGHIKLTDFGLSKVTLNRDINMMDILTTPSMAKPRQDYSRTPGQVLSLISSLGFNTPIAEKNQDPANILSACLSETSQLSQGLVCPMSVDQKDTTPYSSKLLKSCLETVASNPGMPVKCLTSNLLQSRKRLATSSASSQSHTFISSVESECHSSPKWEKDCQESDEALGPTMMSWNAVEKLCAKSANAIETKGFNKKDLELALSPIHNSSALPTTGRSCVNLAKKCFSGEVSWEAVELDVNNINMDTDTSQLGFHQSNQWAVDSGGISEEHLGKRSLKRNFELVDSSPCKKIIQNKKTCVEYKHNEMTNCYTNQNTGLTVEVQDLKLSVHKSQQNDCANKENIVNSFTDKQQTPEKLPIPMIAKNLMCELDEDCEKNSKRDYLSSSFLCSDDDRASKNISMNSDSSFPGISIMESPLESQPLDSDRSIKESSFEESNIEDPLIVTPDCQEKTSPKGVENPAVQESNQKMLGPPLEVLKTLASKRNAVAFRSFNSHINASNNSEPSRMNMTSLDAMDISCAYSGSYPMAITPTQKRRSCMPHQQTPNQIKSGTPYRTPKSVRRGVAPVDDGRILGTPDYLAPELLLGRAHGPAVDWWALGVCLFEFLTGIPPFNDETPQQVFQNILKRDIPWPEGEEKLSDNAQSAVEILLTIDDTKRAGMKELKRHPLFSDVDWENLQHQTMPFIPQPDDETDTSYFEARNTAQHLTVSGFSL

[16] = molecular target: T2, Serine/threonine-protein kinase 4 (Homo sapiens); assay: Inhibition of MST1 in human HeLa cells lysate at 2 uM pre incubated for 15 mins followed by ATP acyl phosphate probe addition and measured after 10 mins by LC-MS/MS analysis relative to control; type: subcellular; conditions: time 25.0 min

T1 sequence (Q15418 whole entry, the tested form may be a part): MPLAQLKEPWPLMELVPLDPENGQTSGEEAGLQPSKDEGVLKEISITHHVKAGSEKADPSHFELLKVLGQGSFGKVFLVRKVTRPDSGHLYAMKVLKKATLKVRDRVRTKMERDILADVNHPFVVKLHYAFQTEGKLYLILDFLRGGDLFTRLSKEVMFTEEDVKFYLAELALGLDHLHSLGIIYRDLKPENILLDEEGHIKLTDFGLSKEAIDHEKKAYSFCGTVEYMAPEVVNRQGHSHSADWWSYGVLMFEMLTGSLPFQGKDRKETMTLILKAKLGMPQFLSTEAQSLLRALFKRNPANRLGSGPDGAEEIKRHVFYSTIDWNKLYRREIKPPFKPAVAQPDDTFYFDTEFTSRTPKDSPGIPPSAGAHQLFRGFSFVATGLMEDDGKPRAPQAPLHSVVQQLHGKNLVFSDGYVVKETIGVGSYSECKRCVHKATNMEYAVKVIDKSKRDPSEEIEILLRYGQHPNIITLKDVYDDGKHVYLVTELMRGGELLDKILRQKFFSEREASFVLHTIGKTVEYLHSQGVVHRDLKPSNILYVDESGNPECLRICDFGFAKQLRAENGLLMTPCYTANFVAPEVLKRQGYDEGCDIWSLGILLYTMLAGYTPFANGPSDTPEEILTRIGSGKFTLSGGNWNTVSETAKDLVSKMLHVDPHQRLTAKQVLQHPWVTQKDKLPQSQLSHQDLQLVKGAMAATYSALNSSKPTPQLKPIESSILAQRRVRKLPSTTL

For `CCOc1cc(N2CCC(O)CC2)ccc1Nc1ncc2c(n1)N(C)c1ccccc1C(=O)N2C`, the Activity [1] was 28%, the IC50 [2] was > 50 µM and the IC50 [3] was > 50 µM. The IC50 [4] was > 50 µM, the inhibition at 10 µM [5] was 7.9% and the inhibition [6] was 30.6%. For the same compound, the inhibition [7] was -1.2%, the inhibition [8] was 33.3% and the inhibition at 50 µM [9] was -8.7%. For the same compound, the inhibition [10] was -7.7%, the inhibition [11] was -9.1% and the inhibition [12] was 26.1%. For the same compound, the inhibition [13] was 7%, the inhibition [14] was 4.9% and the inhibition [15] was 8.1%. It also gave an inhibition [16] of 2.2%.
